Assay results reported in ChEMBL document CHEMBL1921716, “Discovery of N-[2-hydroxy-6-(4-methoxybenzamido)phenyl]-4- (4-methyl-1,4-diazepan-1-yl)benzamide (darexaban, YM150) as a potent and orally available factor Xa inhibitor” (J Med Chem, 2011).

Experiments:
Coagulation factor X [1] = molecular target: T1, Coagulation factor X (Homo sapiens, UniProt P00742); assay: Inhibition of human factor 10A using chromogenic substrate S2222 by absorbance measurement at 405 nm
[2] = Intrinsic clearance in CD1 mouse liver microsomes assessed as compound remaining at 0.2 uM after 30 mins; format: ADME, Microsome
Mus musculus [3] = assay: Anticoagulant activity in mouse assessed as prothrombin time at 100 mg/kg, po measured after 0.5 hrs by coagulometric analysis relative to control; format: functional, ICR
[4] = Effective permeability of the compound after 2 hrs by PAMPA at pH 6.5; format: ADME; details: read-out: Peff
Method in brief: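 Compound from a 10 mM DMSO stock was diluted to a final concentration of about 50 μM in buffer containing 10% DMSO. Donor was pH 6.5 and acceptor pH 7.4, separated by a filter coated with 20% lecithin in dodecane. Plates were incubated 2 h at 25 °C in saturated humidity. Both compartments were quantified by UV at 270–400 nm against standards, with mass balance, to give Pe (n = 2).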

Mus musculus [5] = assay: Anticoagulant activity in mouse assessed as prothrombin time at 100 mg/kg, po measured after 2 hrs by coagulometric analysis relative to control; format: functional, ICR
Plasma [6] = assay: Anticoagulant activity in mouse plasma assessed as concentration required to double the clotting time by coagulometric analysis; format: functional
Method in brief: (§1)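 Citrated blood was spun at 3000 rpm for 10 min to give platelet-poor plasma, stored at −40 °C. Prothrombin time was read on a coagulometer at 37 °C with thromboplastin and compared with a distilled-water control. CT2 (concentration doubling clotting time) was estimated from each concentration–response curve. Each measurement was done three times and reported as the mean.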

Prothrombin = Prothrombin (Homo sapiens, UniProt P00734); assay: Inhibition of human thrombin using chromogenic substrate S2238 by dixon plot analysis
Method in brief: (§2)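 Human enzymes were used at final concentrations of 4.2 mU/mL FXa, 0.20 U/mL thrombin, 1.0 U/mL trypsin and 1.7 mU/mL plasma kallikrein. Substrates were S-2222 (FXa, trypsin), S-2238 (thrombin) and S-2302 (kallikrein). Reactions were started by adding enzyme, and hydrolysis was followed at 405 nm at 37 °C. Mode of inhibition came from Lineweaver–Burk plots and Ki from Dixon plots at several substrate concentrations. Values are means of four determinations.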

Rattus norvegicus [7] = assay: Cmax in F344/DuCrlCrlj rat at 100 mg/kg, po assessed as 3-[(4-methoxybenzoyl)amino]-2-{[4-(4-methyl-1,4-diazepan- 1-yl)benzoyl]amino}phenyl beta-D-glucopyranosiduronic acid level after 24 hrs by LC-MS/MS analysis; format: ADME, organism-based; set-up: dose 100 mg/kg, route oral; details: in vivo
Method in brief: (§3)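 Male F344/DuCrlCrlj rats, 6 weeks old and nonfasted, received a single oral dose of 100 mg/kg as the monomaleate salt suspended in 0.5% methylcellulose, dose given as free form. Three rats per time point were bled at 0.5, 1, 2, 4, 8 and 24 h. Plasma was deproteinized with acetonitrile containing internal standards, and parent and glucuronide were measured by LC-MS/MS.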

Rattus norvegicus [8] = assay: AUC (0 to 24 hrs) in F344/DuCrlCrlj rat at 100 mg/kg, po assessed as 3-[(4-methoxybenzoyl)amino]-2-{[4-(4-methyl-1,4-diazepan- 1-yl)benzoyl]amino}phenyl beta-D-glucopyranosiduronic acid level after 24 hrs by LC-MS/MS analysis; format: ADME, organism-based, Plasma; set-up: time < 24 hr, dose 100 mg/kg, route oral; details: in vivo
Method in brief: as §3

Plasma kallikrein = Plasma kallikrein (Homo sapiens, UniProt P03952); assay: Inhibition of human plasma kallikrein using chromogenic substrate S2302 by dixon plot analysis
Method in brief: as §2

Coagulation factor X [9] = molecular target: T1, Coagulation factor X; assay: Inhibition of human factor 10A using chromogenic substrate S2222 by dixon plot analysis
Method in brief: as §2

Plasma [10] = assay: Anticoagulant activity in human plasma assessed as concentration required to double the clotting time by coagulometric analysis; format: functional
Method in brief: as §1

Trypsin = Trypsin (Homo sapiens, UniProt P07477+P07478+P35030); assay: Inhibition of human trypsin using chromogenic substrate S2222 by dixon plot analysis plot; format: protein assay
Method in brief: as §2

Rattus norvegicus [11] = assay: Tmax in F344/DuCrlCrlj rat at 100 mg/kg, po assessed as 3-[(4-methoxybenzoyl)amino]-2-{[4-(4-methyl-1,4-diazepan- 1-yl)benzoyl]amino}phenyl beta-D-glucopyranosiduronic acid level after 24 hrs by LC-MS/MS analysis; format: ADME, organism-based; set-up: dose 100 mg/kg, route oral; details: in vivo
Method in brief: as §3

[12] = Tmax in F344/DuCrlCrlj rat at 100 mg/kg, po; format: ADME, organism-based; set-up: dose 100 mg/kg, route oral; details: in vivo
Method in brief: as §3

[13] = AUC (0 to 24 hrs) in F344/DuCrlCrlj rat at 100 mg/kg, po; format: ADME, organism-based; set-up: time < 24 hr, dose 100 mg/kg, route oral; details: plasma
Method in brief: as §3

[14] = Cmax in F344/DuCrlCrlj rat at 100 mg/kg, po; format: ADME, organism-based; set-up: dose 100 mg/kg, route oral; details: in vivo
Method in brief: as §3

T1 sequence (P00742 41-179 limits assumed): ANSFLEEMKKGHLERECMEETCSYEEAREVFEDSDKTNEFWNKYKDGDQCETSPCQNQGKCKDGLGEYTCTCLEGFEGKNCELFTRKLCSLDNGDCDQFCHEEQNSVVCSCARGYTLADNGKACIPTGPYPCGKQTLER
T1 sequence (P00742 235-488 limits assumed): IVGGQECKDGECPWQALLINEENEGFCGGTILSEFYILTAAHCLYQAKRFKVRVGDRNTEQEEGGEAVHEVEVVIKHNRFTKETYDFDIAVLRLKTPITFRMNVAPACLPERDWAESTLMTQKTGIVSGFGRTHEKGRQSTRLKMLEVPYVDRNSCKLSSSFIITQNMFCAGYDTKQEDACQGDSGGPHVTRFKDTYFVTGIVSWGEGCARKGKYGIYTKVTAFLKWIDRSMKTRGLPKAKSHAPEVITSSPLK
Plasma kallikrein, sequence (P03952 20-390 limits assumed): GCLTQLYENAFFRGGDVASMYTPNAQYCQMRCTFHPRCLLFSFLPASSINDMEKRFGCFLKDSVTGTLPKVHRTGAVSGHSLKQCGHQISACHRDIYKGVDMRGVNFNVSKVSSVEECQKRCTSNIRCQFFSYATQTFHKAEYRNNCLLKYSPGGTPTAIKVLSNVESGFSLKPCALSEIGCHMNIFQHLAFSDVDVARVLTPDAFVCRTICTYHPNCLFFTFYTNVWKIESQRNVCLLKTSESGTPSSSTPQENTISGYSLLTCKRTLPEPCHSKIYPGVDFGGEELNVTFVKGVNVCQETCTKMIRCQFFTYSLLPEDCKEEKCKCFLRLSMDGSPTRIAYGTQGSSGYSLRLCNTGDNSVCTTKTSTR
Plasma kallikrein, sequence (P03952 391-638 limits assumed): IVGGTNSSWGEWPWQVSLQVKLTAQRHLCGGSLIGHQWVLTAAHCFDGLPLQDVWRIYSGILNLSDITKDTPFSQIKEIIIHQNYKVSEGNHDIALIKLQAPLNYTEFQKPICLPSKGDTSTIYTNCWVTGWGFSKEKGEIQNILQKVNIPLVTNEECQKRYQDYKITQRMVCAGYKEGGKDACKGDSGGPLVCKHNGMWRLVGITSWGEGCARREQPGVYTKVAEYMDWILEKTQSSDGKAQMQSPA

COc1ccc(C(=O)Nc2ccccc2NC(=O)c2ccc(OC)cc2)cc1
IC50 (Coagulation factor X [1]): 4220 nM

COc1ccc(C(=O)Nc2ccc(OC)cc2NC(=O)c2ccc(OC)cc2)cc1
IC50 (Coagulation factor X [1]): 6220 nM

COc1ccc(C(=O)Nc2ccccc2NC(=O)c2ccc(N3CCCN(C)CC3)cc2)cc1
CLint scaled at 0.2 µM [2]: 2050 mL/min/kg | fold change (FC) (Mus musculus [3]): 1.38 | Papp at 2 h [4]: 42 ×10⁻⁶ cm/s | fold change (FC) (Mus musculus [5]): 1.39 | CD (Plasma [6]): 2.8 µM | IC50 (Coagulation factor X [1]): 103 nM

COc1ccc(C(=O)Nc2ccccc2C(=O)Nc2ccc(N3CCCN(C)CC3)cc2)cc1
IC50 (Coagulation factor X [1]): 539 nM

COc1ccc(NC(=O)c2ccccc2NC(=O)c2ccc(N3CCCN(C)CC3)cc2)cc1
fold change (FC) (Mus musculus [3]): 1.02 | fold change (FC) (Mus musculus [5]): 0.98 | CD (Plasma [6]): 5.9 µM | IC50 (Coagulation factor X [1]): 140 nM

COc1ccc(C(=O)Nc2cccc(OC)c2NC(=O)c2ccc(N3CCCN(C)CC3)cc2)cc1
CLint scaled at 0.2 µM [2]: 2200 mL/min/kg | fold change (FC) (Mus musculus [3]): 1.5 | Papp at 2 h [4]: 47.5 ×10⁻⁶ cm/s | fold change (FC) (Mus musculus [5]): 1.32 | CD (Plasma [6]): 3.7 µM | IC50 (Coagulation factor X [1]): 62.6 nM

COc1ccc(C(=O)Nc2ccc(OC)cc2NC(=O)c2ccc(N3CCCN(C)CC3)cc2)cc1
fold change (FC) (Mus musculus [3]): 1.35 | fold change (FC) (Mus musculus [5]): 1.38 | CD (Plasma [6]): 7.5 µM | IC50 (Coagulation factor X [1]): 73.4 nM

COc1ccc(C(=O)Nc2cc(OC)ccc2NC(=O)c2ccc(N3CCCN(C)CC3)cc2)cc1
fold change (FC) (Mus musculus [3]): 1.25 | fold change (FC) (Mus musculus [5]): 1.34 | CD (Plasma [6]): 7.1 µM | IC50 (Coagulation factor X [1]): 118 nM

COc1ccc(C(=O)Nc2c(NC(=O)c3ccc(N4CCCN(C)CC4)cc3)cccc2OC)cc1
CD (Plasma [6]): 13 µM | IC50 (Coagulation factor X [1]): 213 nM

COc1ccc(C(=O)Nc2cccc(C(=O)O)c2NC(=O)c2ccc(N3CCCN(C)CC3)cc2)cc1
fold change (FC) (Mus musculus [3]): 1.05 | fold change (FC) (Mus musculus [5]): 1.08 | CD (Plasma [6]): 9 µM | IC50 (Coagulation factor X [1]): 99.2 nM

COc1ccc(C(=O)Nc2ccc(C(=O)O)cc2NC(=O)c2ccc(N3CCCN(C)CC3)cc2)cc1
fold change (FC) (Mus musculus [3]): 1 | fold change (FC) (Mus musculus [5]): 1 | CD (Plasma [6]): 1.7 µM | IC50 (Coagulation factor X [1]): 31.1 nM

COc1ccc(C(=O)Nc2ccc(O)cc2NC(=O)c2ccc(N3CCCN(C)CC3)cc2)cc1
CLint scaled at 0.2 µM [2]: 1700 mL/min/kg | fold change (FC) (Mus musculus [3]): 1.04 | Papp at 2 h [4]: < 0.3 ×10⁻⁶ cm/s | fold change (FC) (Mus musculus [5]): 1 | CD (Plasma [6]): 1.4 µM | IC50 (Coagulation factor X [1]): 50.3 nM

COc1ccc(C(=O)Nc2cc(O)ccc2NC(=O)c2ccc(N3CCCN(C)CC3)cc2)cc1
fold change (FC) (Mus musculus [3]): 1.02 | fold change (FC) (Mus musculus [5]): 1.01 | CD (Plasma [6]): 4.7 µM | IC50 (Coagulation factor X [1]): 157 nM

COc1ccc(C(=O)Nc2cccc(F)c2NC(=O)c2ccc(N3CCCN(C)CC3)cc2)cc1
fold change (FC) (Mus musculus [3]): 1.43 | fold change (FC) (Mus musculus [5]): 1.22 | CD (Plasma [6]): 4.3 µM | IC50 (Coagulation factor X [1]): 155 nM

COc1ccc(C(=O)Nc2cccc(OCC(=O)O)c2NC(=O)c2ccc(N3CCCN(C)CC3)cc2)cc1
fold change (FC) (Mus musculus [3]): 0.99 | fold change (FC) (Mus musculus [5]): 0.98 | CD (Plasma [6]): 2.8 µM | IC50 (Coagulation factor X [1]): 123 nM

COc1ccc(C(=O)Nc2cccc(OCCO)c2NC(=O)c2ccc(N3CCCN(C)CC3)cc2)cc1
fold change (FC) (Mus musculus [3]): 1.36 | fold change (FC) (Mus musculus [5]): 1.31 | CD (Plasma [6]): 3 µM | IC50 (Coagulation factor X [1]): 106 nM

CSc1ccc(C(=O)Nc2cccc(O)c2NC(=O)c2ccc(N3CCCN(C)CC3)cc2)cc1
IC50 (Coagulation factor X [1]): 1440 nM

CN1CCCN(c2ccc(C(=O)Nc3c(O)cccc3NC(=O)c3ccc(O)cc3)cc2)CC1
IC50 (Coagulation factor X [1]): 6140 nM

CN1CCCN(c2ccc(C(=O)Nc3c(O)cccc3NC(=O)c3ccc(F)cc3)cc2)CC1
IC50 (Coagulation factor X [1]): 349 nM

CN1CCCN(c2ccc(C(=O)Nc3c(O)cccc3NC(=O)c3ccc(Cl)cc3)cc2)CC1
fold change (FC) (Mus musculus [3]): 1.42 | fold change (FC) (Mus musculus [5]): 1.32 | CD (Plasma [6]): 5.3 µM | IC50 (Coagulation factor X [1]): 64.2 nM

CN1CCCN(c2ccc(C(=O)Nc3c(O)cccc3NC(=O)c3ccc(Br)cc3)cc2)CC1
fold change (FC) (Mus musculus [3]): 1.41 | fold change (FC) (Mus musculus [5]): 1.62 | CD (Plasma [6]): 6.7 µM | IC50 (Coagulation factor X [1]): 59.8 nM

COc1ccc(C(=O)Nc2cccc(O)c2NC(=O)c2ccc(N3CCCN(C)CC3)cc2)s1
fold change (FC) (Mus musculus [3]): 2.17 | fold change (FC) (Mus musculus [5]): 1.9 | CD (Plasma [6]): 3.8 µM | IC50 (Coagulation factor X [1]): 86.1 nM

CN1CCCN(c2ccc(C(=O)Nc3c(O)cccc3NC(=O)c3ccc(Cl)s3)cc2)CC1
fold change (FC) (Mus musculus [3]): 1.48 | fold change (FC) (Mus musculus [5]): 1.27 | CD (Plasma [6]): 5.8 µM | IC50 (Coagulation factor X [1]): 41.3 nM

CN1CCCN(c2ccc(C(=O)Nc3c(O)cccc3NC(=O)c3ccc(Br)s3)cc2)CC1
fold change (FC) (Mus musculus [3]): 1.53 | fold change (FC) (Mus musculus [5]): 1.22 | CD (Plasma [6]): 7.1 µM | IC50 (Coagulation factor X [1]): 41.4 nM

COc1ccc(C(=O)Nc2cccc(O[C@@H]3O[C@H](C(=O)O)[C@@H](O)[C@H](O)[C@H]3O)c2NC(=O)c2ccc(N3CCCN(C)CC3)cc2)cc1
Ki (Prothrombin): > 100000 nM | Cmax (Rattus norvegicus [7]): 9439.5 ng/mL | AUC (Rattus norvegicus [8]): 38539.2 ng·h/mL | CLint scaled at 0.2 µM [2]: 90.6 mL/min/kg | Ki (Plasma kallikrein): 17000 nM | Papp at 2 h [4]: < 0.2 ×10⁻⁶ cm/s | Ki (Coagulation factor X [9]): 20 nM | CD (Plasma [10]): 0.95 µM | Ki (Trypsin): > 100000 nM | Tmax (Rattus norvegicus [11]): 0.5 h | CD (Plasma [6]): 2.5 µM | IC50 (Coagulation factor X [1]): 28.6 nM

COc1ccc(C(=O)Nc2cccc(O)c2NC(=O)c2ccc(N3CCCN(C)CC3)cc2)cc1.O=C(O)/C=C\C(=O)O
Tmax [12]: 2 h | AUC(0-t) at 24 h [13]: 1290 ng·h/mL | Cmax [14]: 175 ng/mL

COc1ccc(C(=O)Nc2cccc(O)c2NC(=O)c2ccc(N3CCCN(C)CC3)cc2)cc1 [DAREXABAN]
Ki (Prothrombin): > 100000 nM | CLint scaled at 0.2 µM [2]: 1910 mL/min/kg | fold change (FC) (Mus musculus [3]): 3.49 | Ki (Plasma kallikrein): 11000 nM | Papp at 2 h [4]: 30 ×10⁻⁶ cm/s | Ki (Coagulation factor X [9]): 31 nM | CD (Plasma [10]): 1.2 µM | Ki (Trypsin): > 100000 nM | fold change (FC) (Mus musculus [5]): 2.09 | CD (Plasma [6]): 4.1 µM | IC50 (Coagulation factor X [1]): 54.6 nM
